Bioassay records from PubChem BioAssay.
T cruzi inh = T. cruzi replication inhibition; inhibition, % (test concentration not listed); T. cruzi beta-gal in NIH3T3, luminescence, 90 h; AID 1885; actives 1.4% (n = 300,000);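 active = mean inhibition across valid replicates above about 55%, limit read from the data; inconclusive = mean below that limit but half or more replicates reach it; inactive = mean below it, under half of replicates reach it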;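 also: signal also drops with host cell toxicity which is not excluded here; 0% = plate median of DMSO wells and 100% = zero luminescence signal; higher percent means less beta-gal luminescence so fewer parasites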
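System: mouse NIH/3T3 fibroblasts infected with β-gal-expressing T. cruzi Tulahuen C4 / Input: NIH/3T3 cells, 5,000 per well / Buffer or medium: Low-serum DMEM with 2% FBS / Probe or stimulus: 5000 reporter trypomastigotes per well / Schedule: ≥90 h infection period, 3 h prior cell attachment / Measured by: GalScreen luminescence, 60 min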
Beta cell apopt = blocks beta cell apoptosis | INS-1E cytokine-induced death, ATP luminescence, 48 h; percent of positive-control rescue, neutral wells zero | protection from apoptosis, % (test concentration not listed) | actives 0.8% (n = 300,000) | AID 435005;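 active = Every replicate reaches about 75%, or at least half do and their mean reaches it too, limit read from the data; inconclusive = At least half of replicates reach the limit but their mean does not; inactive = Under half of replicates reach the limit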;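 also: 0% = cytokine-treated negative control wells and 100% = positive control rescue; higher means more ATP so stronger rescue from cytokine killing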
CSC inhib = blocks cancer stem cells; inhibition, % at 7.5 µM; cancer stem cell-like cells viability, luminescence; actives 1.1% (n = 300,000); in the data active = inhibition above about 75%; inconclusive = no clear call, values can overlap the other calls; tested in HMLE shEcad cells
CHOP UPR activ = activators of apoptotic arm of unfolded protein response (CHOP) | AID 449763 | activation, % at 10 µM | actives 0.34% (n = 330,000) | CHO-CHOP luciferase reporter, UPR activation, luminescence; percent of tunicamycin response over DMSO baseline;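 active = at 10 µM dose, activation of 40% or more, normalized to positive control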;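 also: 100% = tunicamycin at 10 µg/mL and 0% = DMSO alone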
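System: CHO CHOP reporter cells. Amount: 500 cells per well. Buffer or medium: F12 medium, 10% FBS. Compound dosing: one dose, 10 µM in 0.5% DMSO. Incubation: 6 h compound exposure at 37 °C after overnight seeding. Technique: Steady-Glo luciferase luminescence. Benchmarks: tunicamycin and DMSO controls.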
Mdm2-MdmX inh = disrupts the human Mdm2-MdmX interaction | SaOS-2 split-luciferase Mdm2/MdmX complementation, luminescence | inhibition, % at 8 µM | O15151+Q00987 | AID 485346 | actives 3% (n = 330,000);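 active = inhibition of at least 50% at 8 µM in the primary screen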
Target sequence (O15151 whole entry, looked up): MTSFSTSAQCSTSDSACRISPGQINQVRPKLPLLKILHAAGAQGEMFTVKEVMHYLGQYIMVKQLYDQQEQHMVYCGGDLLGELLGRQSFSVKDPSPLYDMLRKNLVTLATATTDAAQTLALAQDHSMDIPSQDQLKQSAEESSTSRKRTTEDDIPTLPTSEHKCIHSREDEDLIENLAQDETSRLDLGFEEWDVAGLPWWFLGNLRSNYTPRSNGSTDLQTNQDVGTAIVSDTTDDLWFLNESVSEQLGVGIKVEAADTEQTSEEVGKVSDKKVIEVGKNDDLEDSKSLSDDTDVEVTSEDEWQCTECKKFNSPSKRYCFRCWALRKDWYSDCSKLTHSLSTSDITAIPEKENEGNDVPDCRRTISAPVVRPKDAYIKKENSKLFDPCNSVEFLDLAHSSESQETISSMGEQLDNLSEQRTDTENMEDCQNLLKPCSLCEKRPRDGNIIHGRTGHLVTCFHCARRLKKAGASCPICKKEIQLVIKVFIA
Target sequence (Q00987 whole entry, looked up): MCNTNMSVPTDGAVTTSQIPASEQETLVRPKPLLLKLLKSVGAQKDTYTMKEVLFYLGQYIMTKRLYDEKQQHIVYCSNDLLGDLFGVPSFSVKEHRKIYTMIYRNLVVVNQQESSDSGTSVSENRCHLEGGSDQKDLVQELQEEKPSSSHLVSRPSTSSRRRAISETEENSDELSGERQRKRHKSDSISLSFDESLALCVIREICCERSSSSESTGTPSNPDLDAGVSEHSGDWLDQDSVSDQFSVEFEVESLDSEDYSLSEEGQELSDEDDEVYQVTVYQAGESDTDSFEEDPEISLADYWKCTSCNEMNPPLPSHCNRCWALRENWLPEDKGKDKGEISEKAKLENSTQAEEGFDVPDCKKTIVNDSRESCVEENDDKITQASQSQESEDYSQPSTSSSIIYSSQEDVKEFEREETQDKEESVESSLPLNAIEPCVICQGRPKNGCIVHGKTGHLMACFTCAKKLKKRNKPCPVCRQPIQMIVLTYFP
XBP1 UPR activ = activators of adaptive arm of unfolded protein response (XBP1). CHO-XBP1 luciferase reporter, IRE1-XBP1 UPR activation, luminescence; percent of tunicamycin response, DMSO as zero. activation, % at 20 µM. actives 0.33% (n = 330,000);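 active = versus positive control, 20 µM dose yields 30% or more activation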;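 also: 100% = tunicamycin at 10 µg/mL and 0% = DMSO only wells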
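Material: CHO cell line with stable XBP1 luciferase reporter; schedule: 16-18 h cell attachment at 37 °C, then 6 h compound exposure; signal: glow luminescence from Steady-Glo reagent; medium: serum-containing F12 medium, 10% FBS; benchmarks: tunicamycin 10 µg/mL and vehicle-only wells; read-out: percent activation relative to tunicamycin reference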
The depositor's hits bear a star. An excerpt weighted towards active compounds, which were near 5% of everything screened.

What do the screens show for `COC(=O)c1c(NC(=O)CSc2nc(-c3ccco3)cc(C(F)(F)F)n2)sc2c1CCCC2`?
T cruzi inh: 4; Beta cell apopt: -1; CSC inhib: 15; CHOP UPR activ: 1; Mdm2-MdmX inh: 25; XBP1 UPR activ: 0

Results for COc1ccccc1NC(=O)Cn1nnc(-c2ccccc2NC(=O)c2ccco2)n1 ?
T cruzi inh: -42; Beta cell apopt: 2; CSC inhib: 49; CHOP UPR activ: -5; Mdm2-MdmX inh: 44; XBP1 UPR activ: 5

How did COc1cc(OC)c2nc(C)c3c(c2c1)N(c1ccc(O)cc1)CC3 do in these assays?
T cruzi inh: 83*; Beta cell apopt: 46; CSC inhib: 20

What do the screens show for `N#CC1=C(N)C(C#N)(C#N)[C@H](c2ccoc2)[C@H]2CN(Cc3ccccc3)CC=C12`?
T cruzi inh: 20; Beta cell apopt: 2; CSC inhib: 48; CHOP UPR activ: 0; Mdm2-MdmX inh: 31; XBP1 UPR activ: 37*

What do the screens show for `Cc1ccc(C(=O)COC(=O)c2cn(-c3ccccc3)nc2-c2ccccc2)cc1[N+](=O)[O-]`?
T cruzi inh: 6; Beta cell apopt: 99*; CSC inhib: inconclusive; CHOP UPR activ: 11; Mdm2-MdmX inh: 1; XBP1 UPR activ: 1

How did COc1ccc(C(=O)c2ccc([N+](=O)[O-])cc2Cl)cc1 do in these assays?
T cruzi inh: 60*; Beta cell apopt: 2; CSC inhib: 15; CHOP UPR activ: 0; Mdm2-MdmX inh: 7; XBP1 UPR activ: 0

Results for Cc1nn(-c2ccccc2)c(N2CCCCC2)c1/C=N/O ?
T cruzi inh: 15; Beta cell apopt: -10; CSC inhib: 164*; CHOP UPR activ: -1; Mdm2-MdmX inh: 5; XBP1 UPR activ: 2

What do the screens show for `Cc1ccc(N/N=C/C=C/c2ccco2)cc1`?
T cruzi inh: 73*; CSC inhib: 44; CHOP UPR activ: 4; Mdm2-MdmX inh: -103; XBP1 UPR activ: -2

Results for O=C(NN(c1ccccc1)c1ccccc1)c1ccc([N+](=O)[O-])o1 ?
T cruzi inh: 64*; Beta cell apopt: 3; CSC inhib: -3; CHOP UPR activ: 3; Mdm2-MdmX inh: 18; XBP1 UPR activ: -4

How did Cc1cc(C)c2sc(N(CCCN(C)C)C(=O)c3ccc(Br)s3)nc2c1 do in these assays?
T cruzi inh: 53; Beta cell apopt: -3; CSC inhib: 11; CHOP UPR activ: 2; Mdm2-MdmX inh: 40; XBP1 UPR activ: 6

How did COc1ncccc1-c1nnn(-c2ccccc2)n1 do in these assays?
T cruzi inh: -22; Beta cell apopt: 0; CSC inhib: -16; CHOP UPR activ: 3; Mdm2-MdmX inh: -133; XBP1 UPR activ: 3

How did Cc1cc(C)cc(OCC(=O)Nc2ccccc2C(=O)NCc2ccco2)c1 do in these assays?
T cruzi inh: 7; Beta cell apopt: 10; CSC inhib: -12; CHOP UPR activ: 0; Mdm2-MdmX inh: -1; XBP1 UPR activ: 1

How did CCOc1ccc2nc(SCc3ccc(C(=O)OC)o3)[nH]c2c1 do in these assays?
T cruzi inh: 8; Beta cell apopt: -1; CSC inhib: -1; CHOP UPR activ: 4; Mdm2-MdmX inh: 11; XBP1 UPR activ: 3

How did CN1CCc2c(C#N)c(N3CCCCC3)nc(NCc3ccccc3)c2C1 do in these assays?
T cruzi inh: 56*; Beta cell apopt: -6; CSC inhib: -3; CHOP UPR activ: 0; Mdm2-MdmX inh: 32; XBP1 UPR activ: 0

How did COc1ccc(-c2cnc(N)nc2-c2ccc(OCc3ccccc3)cc2O)cc1 do in these assays?
T cruzi inh: 58*; Beta cell apopt: -2; CSC inhib: 30; CHOP UPR activ: 1; Mdm2-MdmX inh: 44; XBP1 UPR activ: 3

What do the screens show for `CCN(CC)S(=O)(=O)c1ccc2c(c1)c(=O)c(C(=O)NCCN(C)CCc1ccccc1)cn2C`?
T cruzi inh: 56*; CSC inhib: -8; CHOP UPR activ: 2; Mdm2-MdmX inh: 15; XBP1 UPR activ: 0

Results for CCN1CCN(c2ccc(S(=O)(=O)N3CCOCC3)cc2NC(=O)CCC(C)C)CC1 ?
T cruzi inh: 56*; Beta cell apopt: -9; CSC inhib: -12; CHOP UPR activ: 0; Mdm2-MdmX inh: 10; XBP1 UPR activ: -3

What do the screens show for `COc1cc(/C=N/NC(=O)c2cc(-c3c(C)nn(-c4ccccc4)c3C)n[nH]2)ccc1O`?
T cruzi inh: -15; Beta cell apopt: 35; CSC inhib: 9; CHOP UPR activ: -1; Mdm2-MdmX inh: -50; XBP1 UPR activ: -3

Results for O=C(/C=C/c1ccc2c(c1)OCCO2)c1ccccc1 ?
T cruzi inh: 2; Beta cell apopt: -2; CSC inhib: 13; CHOP UPR activ: 1; Mdm2-MdmX inh: -15; XBP1 UPR activ: 0

How did Cc1ccc(-c2nnn(CC(=O)Nc3nnc(C(C)C)s3)n2)cc1 do in these assays?
T cruzi inh: -19; CSC inhib: 10; CHOP UPR activ: -1; Mdm2-MdmX inh: 15; XBP1 UPR activ: -3

Results for Cc1ccc(S(=O)(=O)Nc2ccc(Cl)cc2)cc1NC(=O)c1cc2c(s1)CCCC2 ?
T cruzi inh: 75*; Beta cell apopt: 8; CSC inhib: 20; CHOP UPR activ: 2; Mdm2-MdmX inh: -16; XBP1 UPR activ: -4

What do the screens show for `CC1(C)CC(Nc2ccc(Nc3ccccc3)cc2)CC(C)(C)N1`?
T cruzi inh: 65*; Beta cell apopt: 25; CSC inhib: 7

What do the screens show for `CN1CCN(c2nc(N3CCN(c4ccccc4)CC3)ncc2F)CC1`?
T cruzi inh: 57*; Beta cell apopt: -1; CSC inhib: -10; CHOP UPR activ: 1; Mdm2-MdmX inh: 20; XBP1 UPR activ: -4

Results for CC(C)NC(=S)NC(c1ccccc1)(c1ccccc1)c1ccccc1 ?
T cruzi inh: 55*; Beta cell apopt: 112*; CSC inhib: 25; CHOP UPR activ: 2; Mdm2-MdmX inh: 50; XBP1 UPR activ: -5

How did CC(=O)NCCCC(=O)NNC1CC(=O)N(c2cccc(Cl)c2)C1=O (centres undefined) do in these assays?
T cruzi inh: -1; Beta cell apopt: -3; CSC inhib: -8; CHOP UPR activ: 0; Mdm2-MdmX inh: 10; XBP1 UPR activ: -1

What do the screens show for `CC1(C)c2[nH]c3ccccc3c2C[C@@H]2C(=O)N(Cc3ccco3)C(=O)N21`?
T cruzi inh: -2; Beta cell apopt: -1; CSC inhib: 0; CHOP UPR activ: -3; Mdm2-MdmX inh: -1; XBP1 UPR activ: -1

Results for CCSc1nnc(SCC(=O)c2c(N)n(C)c(=O)n(C)c2=O)s1 ?
CHOP UPR activ: 4; Mdm2-MdmX inh: 6; XBP1 UPR activ: -2
